Experimental data from different studies.
Target: Serine/threonine-protein kinase 32C (STK32C, Homo sapiens, UniProt Q86UX6)

SMILES | read-out | technique | concentration | remaining binding
CN(C)c1nccc(-c2cnc3ncccn23)n1 | binding | – | 1 µM | 100%
O=C(NCCCN1CCOCC1)c1ccc(Nc2nccc(-c3cc4ccccc4s3)n2)cc1 | binding | competition with immobilised ligand | 1 µM | 92%
O=C(Nc1c[nH]nc1C(=O)NC1CCNCC1)c1cc(F)cc(F)c1 | binding | competition with immobilised ligand | 1 µM | 97%
O=C(NCc1ncc(C(F)(F)F)cc1Cl)c1ccc2c(c1)C1(CCS(=O)(=O)CC1)[C@@H](C1CC1)N2S(=O)(=O)c1ccc(F)cc1 | cell-free assay | competition with immobilised ligand | 1 µM | 100%
O=C(c1ccc(Nc2ncc(Cl)c(-c3ccc(Cl)s3)n2)cc1)N1CCC(N2CCCC2)CC1 | binding | competition with immobilised ligand | 1 µM | 100%
CCOC(=O)c1cc2cc(-c3cc(C(=O)NCc4ccc(C(=O)O)cc4)nn3C)ccc2[nH]1 | cell-free assay | competition with immobilised ligand | 0.1 µM | 100%
CNC(=O)[C@@H]1CC[C@@H](n2c(-c3ccc4cnccc4c3)nc3ccc(C(=O)NCc4cccc(C(N)=O)c4)cc32)C1 | binding | competition with immobilised ligand | 1 µM | 93%
c1cnn2ncc(-c3ccnc(N4CCC45COC5)n3)c2c1 | binding | – | 1 µM | 68%
Cc1nc(Cc2cccc(C(F)(F)F)c2)sc1-c1ccc(C(N)=O)nc1 | cell-free assay | competition with immobilised ligand | 1 µM | 87%
C[C@@H]1CN(c2ccc3ncc(-c4ccc5[nH]nc(C6CC6)c5c4)n3n2)C[C@H](C)O1 | binding | competition with immobilised ligand | 50 nM | 85%
COc1ccnn2ncc(-c3ccnc(N(C)C)n3)c12 | binding | – | 1 µM | 80%
CCN1CCN(Cc2ccc(C(=O)Nc3ccc(C)c(Oc4ccc5c(c4)CC(=O)N5)c3)cc2C(F)(F)F)CC1 | binding | competition with immobilised ligand | 1 µM | 100%
FC(F)(F)Oc1cccc(-c2cnc3ccc(-c4ccncc4)nn23)c1 | binding | competition with immobilised ligand | 5 µM | 89%
CC1CCCN1c1nccc(-c2cnn3ncccc23)n1 (centres unmarked) | binding | – | 1 µM | 100%
C[C@@H]1CN(c2cc(-c3nn(C)c4ccc(OC5(C)CC5)cc34)ncn2)C[C@H](C)O1 | cell-free assay | competition with immobilised ligand | 1 µM | 100%
CN(C)c1ncc(F)c(-c2cnn3ncccc23)n1 | binding | – | 1 µM | 87%
O=C(Nc1cnc(Oc2ccc(F)cc2)nc1)N1CCc2ncccc2[C@@H]1c1ccc(F)cc1 | cell-free assay | competition with immobilised ligand | 1 µM | 96%
